Source: PubChem BioAssay AID493047 (Johns Hopkins Ion Channel Center, 2011)
Calls of active or inactive are those of the source.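 The calls were made as follows: active = a rise or drop in KCNQ3 potassium channel activity at some tested dose, with a dose-response curve obtained; inactive = no effect at any dose, or no curve.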

biological target: Potassium voltage-gated channel subfamily KQT member 3 (Rattus norvegicus) (UniProt O88944); assay: rat KCNQ3 activity selectivity test – cell-based, thallium flux, CHO-K1 transient KCNQ3, selectivity assay for KCNQ2 activator project, dose response (AID 493047); conditions: CHO-K1 transient KCNQ3, FluxOR thallium flux fluorescence; series mostly up to 30 µM
Procedure, shortened: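 System: transiently transfected CHO-K1 cells. Also added: depolarizing K2SO4 plus Tl2SO4 stimulus, 5x stock 12.5 mM each. Timing: FluxOR dye loading 90 min, compound exposure 20 min, both RT, dark. Detection: FluxOR thallium-flux fluorescence. Evaluation: % change of flux ratio relative to vehicle. Control set: vehicle.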

Potassium voltage-gated channel subfamily KQT member 3 (Rattus norvegicus), sequence (O88944 whole entry, looked up): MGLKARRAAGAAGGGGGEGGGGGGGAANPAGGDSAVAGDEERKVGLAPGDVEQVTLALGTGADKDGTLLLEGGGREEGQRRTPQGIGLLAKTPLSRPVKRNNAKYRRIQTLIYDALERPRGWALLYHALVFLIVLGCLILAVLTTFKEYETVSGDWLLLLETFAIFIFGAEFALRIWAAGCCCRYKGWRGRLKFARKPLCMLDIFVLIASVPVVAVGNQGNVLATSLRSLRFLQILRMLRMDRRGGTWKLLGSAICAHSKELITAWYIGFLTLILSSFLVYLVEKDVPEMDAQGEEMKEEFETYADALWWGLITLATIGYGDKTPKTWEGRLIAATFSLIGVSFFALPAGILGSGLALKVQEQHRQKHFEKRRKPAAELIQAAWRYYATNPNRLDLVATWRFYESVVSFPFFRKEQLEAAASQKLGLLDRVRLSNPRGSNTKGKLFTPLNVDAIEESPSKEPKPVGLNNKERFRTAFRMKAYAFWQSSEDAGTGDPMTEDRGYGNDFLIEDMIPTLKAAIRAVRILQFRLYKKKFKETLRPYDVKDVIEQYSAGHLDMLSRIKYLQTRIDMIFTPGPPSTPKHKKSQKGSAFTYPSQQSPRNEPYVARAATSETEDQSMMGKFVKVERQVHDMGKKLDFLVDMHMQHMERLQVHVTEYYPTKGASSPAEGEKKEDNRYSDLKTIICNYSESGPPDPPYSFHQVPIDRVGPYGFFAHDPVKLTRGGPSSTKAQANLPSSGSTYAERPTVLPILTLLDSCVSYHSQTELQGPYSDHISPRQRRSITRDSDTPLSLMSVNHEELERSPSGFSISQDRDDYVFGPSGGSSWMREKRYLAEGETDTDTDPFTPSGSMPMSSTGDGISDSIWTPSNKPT

outcome, inactive:
Cc1ccc(C)c(NC(=O)C2CC3CCC2C3)c1 (stereo not given), CCCCC(=O)Nc1c(C)cc(C)cc1Cl, Cc1cccc(C)c1NC(=O)C1CC2CCC1C2 (stereo not given), Cc1cc(C)c(NC(=O)C2CC3CCC2C3)c(C)c1 (stereo not given), Cc1cc(C)c(NC(=O)CC(C)(C)C)c(Cl)c1
